Source: ChEMBL document CHEMBL1155482, “Synthesis, anticancer activity and apoptosis inducing ability of anthranilamide-PBD conjugates” (2010)
Where a name gives a salt, the structure may show the parent alone. Active and inactive are the calls of the source. The calls are words filed in the database; no cut-off is given here.

Experiments:
[1] = system: A549; experiment: Cytotoxicity against human A549 cells after 48 hrs by SRB assay; format: functional; conditions: A549, 48 h
In short: (§1)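 Sulforhodamine B assay estimating cell density from cellular protein content, run on human cancer lines of lung, breast, oral, colon, cervix, ovary and prostate origin, with GI50 values derived.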

[2] = system: HOP-62; experiment: Cytotoxicity against human HOP62 cells after 48 hrs by SRB assay; format: functional; conditions: HOP-62, 48 h; in short: as §1
[3] = system: ZR-75-1; experiment: Cytotoxicity against human ZR-75-1 cells after 48 hrs by SRB assay; format: functional; conditions: ZR-75-1, 48 h; in short: as §1
[4] = system: MCF7; experiment: Cytotoxicity against human MCF7 cells after 48 hrs by SRB assay; format: functional; conditions: MCF7, 48 h; in short: as §1
[5] = Cytotoxicity against human DWD cells after 48 hrs by SRB assay; format: functional; in short: as §1
[6] = system: KB; experiment: Cytotoxicity against human KB cells after 48 hrs by SRB assay; format: functional; in short: as §1
[7] = Cytotoxicity against human Gurav cells after 48 hrs by SRB assay; format: functional; in short: as §1
[8] = system: PC-3; experiment: Cytotoxicity against human PC3 cells after 48 hrs by SRB assay; format: functional; conditions: PC-3, 48 h; in short: as §1
[9] = system: A2780; experiment: Cytotoxicity against human A2780 cells after 48 hrs by SRB assay; format: functional; conditions: A2780, 48 h; in short: as §1
[10] = system: COLO 205; experiment: Cytotoxicity against human COLO205 cells after 48 hrs by SRB assay; format: functional; conditions: COLO 205, 48 h; in short: as §1
[11] = system: SiHa; experiment: Cytotoxicity against human SiHa cells after 48 hrs by SRB assay; format: functional; in short: as §1
[12] = system: A-375; experiment: Cell cycle arrest in human A375 cells assessed as accumulation at S phase at 1 uM by FACS analysis; format: functional
In short: (§2)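 A375 cells were exposed to compound for 24 h, and cell cycle distribution was measured by FACS. The sub-G1 peak (labelled G0) was scored as the apoptotic cell percentage and compared with untreated control cells.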

[13] = system: A-375; experiment: Cell cycle arrest in human A375 cells assessed as accumulation at G0/G1 phase at 1 uM by FACS analysis; format: functional; in short: as §2
[14] = system: A-375; experiment: Cell cycle arrest in human A375 cells assessed as accumulation at G2/M phase at 1 uM by FACS analysis; format: functional; in short: as §2
[15] = system: A-375; experiment: Induction of apoptosis in human A375 cells assessed as caspase 3 activation at 1 uM after 24 hrs by fluorimetry; format: functional, cell-based
In short: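 Caspase-3 activity in treated A375 cells was measured by fluorimetry relative to untreated cells.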

[16] = system: A-375; experiment: Induction of apoptosis in human A375 cells assessed as cells in dub G1 phase at 1 uM after 24 hrs by FACS analysis; format: functional; in short: as §2
[17] = system: A-375; experiment: Antitumor activity against human A375 cells assessed as cell viability at 1 uM after 24 hrs by MTT assay; format: functional, cell-based
[18] = system: A-375; experiment: Induction of apoptosis in human A375 cells assessed as p53 protein expression at 1 uM after 24 hrs by Western blotting; format: functional, cell-based
In short: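 A375 cells were treated for 24 h, and lysates were probed for p53 by western blot with a p53-specific antibody. Untreated cells served as control and β-actin as loading control.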

[19] = molecular target: T1, Type II restriction enzyme BamHI (Bacillus amyloliquefaciens) (UniProt P23940); experiment: Inhibition of Bacillus amyloliquifaction Bam H1-mediated restriction digestion of pBR322 at 4 uM by RED 100 assay
T1 sequence (whole entry): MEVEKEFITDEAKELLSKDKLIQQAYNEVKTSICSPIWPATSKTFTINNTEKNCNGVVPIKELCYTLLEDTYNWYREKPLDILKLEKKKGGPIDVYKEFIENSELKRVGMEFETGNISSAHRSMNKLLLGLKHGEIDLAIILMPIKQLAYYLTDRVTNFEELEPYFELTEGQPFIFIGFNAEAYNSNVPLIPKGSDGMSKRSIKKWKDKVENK
In short: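 Restriction enzyme digestion (RED 100) of vector DNA by BamHI after exposure to compound at 2, 4, 8, 16 and 32 micromolar, with controls of vector cut without compound and uncut vector DNA.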

## COc1cc2c(cc1OCCCN1CCN(C(=O)c3ccccc3NCc3ccncc3)CC1)N=C[C@@H]1CCCN1C2=O
[1]
  GI50: 2000 nM
[2]
  GI50: 2200 nM
[3]
  GI50: 180 nM
[4]
  GI50: 130 nM
[5]
  GI50: 170 nM
[6]
  GI50: 150 nM
[7]
  GI50: 180 nM
[8]
  GI50: 1800 nM
[9]
  GI50: 190 nM
[10]
  GI50: 190 nM
[11]
  GI50: 1800 nM

## COc1cc2c(cc1OCCCN1CCN(C(=O)c3ccccc3NCc3cc(OC)c(OC)c(OC)c3)CC1)N=C[C@@H]1CCCN1C2=O
[1]
  GI50: 2000 nM
[2]
  GI50: 2100 nM
[3]
  GI50: 170 nM
[4]
  GI50: 140 nM
[5]
  GI50: 150 nM
[6]
  GI50: 150 nM
[7]
  GI50: 170 nM
[8]
  GI50: 160 nM
[9]
  GI50: 180 nM
[10]
  GI50: 170 nM
[11]
  GI50: 170 nM

## COc1cc2c(cc1OCCCCCN1CCN(C(=O)c3ccccc3NCc3coc4ccccc4c3=O)CC1)N=C[C@@H]1CCCN1C2=O
[1]
  GI50: 160 nM
[2]
  GI50: 1800 nM
[3]
  GI50: 160 nM
[4]
  GI50: 140 nM
[5]
  GI50: 160 nM
[6]
  GI50: 150 nM
[7]
  GI50: 170 nM
[8]
  GI50: 140 nM
[9]
  GI50: 180 nM
[10]
  GI50: 2400 nM
[11]
  GI50: 130 nM
[12]
  Activity: 13.34%
[13]
  Activity: 81.9%
[14]
  Activity: 6.68%
[15]
  Activity: Active
[16]
  Activity: 3.483%
[17]
  Activity: Active

## COc1cc2c(cc1OCCCN1CCN(C(=O)c3ccccc3NCc3ccc4ccccc4c3)CC1)N=C[C@@H]1CCCN1C2=O
[1]
  GI50: 170 nM
[2]
  GI50: 1700 nM
[3]
  GI50: 150 nM
[4]
  GI50: 140 nM
[5]
  GI50: 140 nM
[6]
  GI50: 150 nM
[7]
  GI50: 170 nM
[8]
  GI50: 140 nM
[9]
  GI50: 170 nM
[10]
  GI50: 180 nM
[11]
  GI50: 160 nM
[12]
  Activity: 6.32%
[13]
  Activity: 83.66%
[14]
  Activity: 6.32%
[15]
  Activity: Active
[16]
  Activity: 5.486%
[17]
  Activity: Active

## O=C(c1ccccc1NCc1coc2ccccc2c1=O)N1CCNCC1
[12]
  Activity: 18.53%
[13]
  Activity: 68.39%
[14]
  Activity: 15.45%
[16]
  Activity: 1.15%
[17]
  Activity: Active

## COc1cc2c(cc1O)N=C[C@@H]1CCCN1C2=O
[1]
  GI50: 160 nM
[2]
  GI50: 150 nM
[4]
  GI50: 170 nM
[6]
  GI50: 170 nM
[7]
  GI50: 160 nM
[8]
  GI50: 200 nM
[9]
  GI50: 140 nM
[10]
  GI50: 110 nM
[11]
  GI50: 170 nM
[12]
  Activity: 23.08%
[13]
  Activity: 67.67%
[14]
  Activity: 12.19%
[15]
  Activity: Active
[16]
  Activity: 2.683%
[17]
  Activity: Active

## COc1cc2c(cc1OCCCCCN1CCN(C(=O)c3cc(Cl)ccc3NCc3ccc4ccccc4c3)CC1)N=C[C@@H]1CCCN1C2=O
[1]
  GI50: 2000 nM
[2]
  GI50: 2000 nM
[3]
  GI50: 180 nM
[4]
  GI50: 140 nM
[5]
  GI50: 170 nM
[6]
  GI50: 140 nM
[7]
  GI50: 170 nM
[8]
  GI50: 170 nM
[9]
  GI50: 180 nM
[10]
  GI50: 29000 nM
[11]
  GI50: 1800 nM

## COc1cc2c(cc1OCCCCCN1CCN(C(=O)c3ccccc3NCc3ccc4ccccc4c3)CC1)N=C[C@@H]1CCCN1C2=O
[1]
  GI50: 170 nM
[2]
  GI50: 1800 nM
[3]
  GI50: 150 nM
[4]
  GI50: 130 nM
[5]
  GI50: 130 nM
[6]
  GI50: 130 nM
[7]
  GI50: 140 nM
[8]
  GI50: 140 nM
[9]
  GI50: 140 nM
[10]
  GI50: 150 nM
[11]
  GI50: 150 nM
[12]
  Activity: 7.09%
[13]
  Activity: 91.94%
[14]
  Activity: 1.97%
[18]
  Activity: Active
[15]
  Activity: Active
[19]
  inhibition: Active
[16]
  Activity: 7.333%
[17]
  Activity: Active

## COc1cc2c(cc1OCCCCCN1CCN(C(=O)c3cc(Cl)ccc3NCc3coc4ccccc4c3=O)CC1)N=C[C@@H]1CCCN1C2=O
[1]
  GI50: 170 nM
[2]
  GI50: 1800 nM
[3]
  GI50: 160 nM
[4]
  GI50: 150 nM
[5]
  GI50: 170 nM
[6]
  GI50: 160 nM
[7]
  GI50: 170 nM
[8]
  GI50: 160 nM
[9]
  GI50: 180 nM
[10]
  GI50: 2300 nM
[11]
  GI50: 160 nM

## COc1cc2c(cc1OCCCCCN1CCN(C(=O)c3ccccc3NCc3ccncc3)CC1)N=C[C@@H]1CCCN1C2=O
[1]
  GI50: 2000 nM
[2]
  GI50: 2300 nM
[3]
  GI50: 2000 nM
[4]
  GI50: 160 nM
[5]
  GI50: 150 nM
[6]
  GI50: 150 nM
[7]
  GI50: 170 nM
[8]
  GI50: 170 nM
[9]
  GI50: 170 nM
[10]
  GI50: 25000 nM
[11]
  GI50: 1800 nM

## COc1cc2c(cc1OCCCCCCN1CCN(C(=O)c3ccccc3NCc3ccncc3)CC1)N=C[C@@H]1CCCN1C2=O
[1]
  GI50: 2200 nM
[2]
  GI50: 25000 nM
[3]
  GI50: 2000 nM
[4]
  GI50: 150 nM
[5]
  GI50: 170 nM
[6]
  GI50: 150 nM
[7]
  GI50: 180 nM
[8]
  GI50: 1800 nM
[9]
  GI50: 190 nM
[10]
  GI50: 2600 nM
[11]
  GI50: 1900 nM

## COc1cc2c(cc1OCCCCCCN1CCN(C(=O)c3ccccc3NCc3cc(OC)c(OC)c(OC)c3)CC1)N=C[C@@H]1CCCN1C2=O
[1]
  GI50: 180 nM
[2]
  GI50: 1900 nM
[3]
  GI50: 180 nM
[4]
  GI50: 140 nM
[5]
  GI50: 150 nM
[6]
  GI50: 150 nM
[7]
  GI50: 170 nM
[8]
  GI50: 160 nM
[9]
  GI50: 170 nM
[10]
  GI50: 160 nM
[11]
  GI50: 1800 nM

## COc1cc2c(cc1OCCCCCN1CCN(C(=O)c3ccccc3NCc3cc(OC)c(OC)c(OC)c3)CC1)N=C[C@@H]1CCCN1C2=O
[1]
  GI50: 1900 nM
[2]
  GI50: 1900 nM
[3]
  GI50: 160 nM
[4]
  GI50: 140 nM
[5]
  GI50: 140 nM
[6]
  GI50: 140 nM
[7]
  GI50: 160 nM
[8]
  GI50: 140 nM
[9]
  GI50: 160 nM
[10]
  GI50: 2200 nM
[11]
  GI50: 170 nM

## COc1cccc2c1C(=O)c1c(O)c3c(c(O)c1C2=O)C[C@@](O)(C(=O)CO)C[C@@H]3O[C@H]1C[C@H](N)[C@H](O)[C@H](C)O1 [DOXORUBICIN HYDROCHLORIDE]
[2]
  GI50: 140 nM
[4]
  GI50: 170 nM
[5]
  GI50: 100 nM
[6]
  GI50: 170 nM
[7]
  GI50: 170 nM
[9]
  GI50: 160 nM
[10]
  GI50: 140 nM
[11]
  GI50: 170 nM

## COc1cc2c(cc1OCCCCCCN1CCN(C(=O)c3ccccc3NCc3ccc4ccccc4c3)CC1)N=C[C@@H]1CCCN1C2=O
[1]
  GI50: 170 nM
[2]
  GI50: 1900 nM
[3]
  GI50: 160 nM
[4]
  GI50: 140 nM
[5]
  GI50: 160 nM
[6]
  GI50: 150 nM
[7]
  GI50: 170 nM
[8]
  GI50: 150 nM
[9]
  GI50: 190 nM
[10]
  GI50: 180 nM
[11]
  GI50: 150 nM

## O=C(c1ccccc1NCc1ccc2ccccc2c1)N1CCNCC1
[12]
  Activity: 14.56%
[13]
  Activity: 72.22%
[14]
  Activity: 14.78%
[16]
  Activity: 1.233%
[17]
  Activity: Active
